# Cneo AK release = causes C. neoformans cell lysis | lysis activity, % at 15 µM | 360,000 tested, 0.2% active | adenylate kinase release luminescence, 4 h; normalised: neutral wells 0, clomiphene wells 100 | AID 651654;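 active = mean lysis activity across replicates of at least 80%, whatever share of replicates individually reach that level; inactive = mean lysis activity below 80%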
#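 Assay system: Cryptococcus neoformans yeast cells / Dosing: single-point compound dose / Timing: 4 h at 37 °C static, read 1 h later / Measured by: luminescence of released adenylate kinase using an AK detection reagent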
# dFosB act = enhances mouse delta FosB homodimer DNA binding; P13346; AID 493131; 340,000 tested, 0.99% active; activation, % at 25 µM; purified delta FosB, TAMRA-CDK5 oligo fluorescence polarization; percent of positive-control signal above neutral wells;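 active = mean activation above about 17%, with every replicate also reaching it, limit read from the data, passing the limit was not always enough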
# Target sequence (P13346 whole entry, looked up): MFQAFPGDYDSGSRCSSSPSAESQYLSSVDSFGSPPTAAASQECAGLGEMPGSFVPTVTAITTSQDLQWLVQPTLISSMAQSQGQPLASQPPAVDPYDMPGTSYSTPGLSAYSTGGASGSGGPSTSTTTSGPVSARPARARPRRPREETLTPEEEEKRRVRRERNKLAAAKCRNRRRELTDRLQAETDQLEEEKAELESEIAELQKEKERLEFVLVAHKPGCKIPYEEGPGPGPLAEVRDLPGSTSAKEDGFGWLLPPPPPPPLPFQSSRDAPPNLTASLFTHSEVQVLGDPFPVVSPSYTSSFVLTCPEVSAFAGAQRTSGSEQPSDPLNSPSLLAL
# GSIS activator = primary screen for activators of insulin secretion dependent on glucose, INS-1E cells, GLuc reporter luminescence; INS-1E GLuc reporter insulin secretion, 2-3 h; 370,000 tested, 0.61% active; activation, % at 16.6 µM;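 active = lowest replicate activation of at least 40%, so every replicate reaches that level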;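 note: 0% = median of neutral control wells and 100% = median of IBMX positive control wells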
# Env fusion inh = inhibitors of HIV Env-mediated cell fusion. HeLa-JRFL Env/CEM21 cell fusion, luciferase. inhibition, % at 12.3 µM. 360,000 tested, 1.1% active. AID 651610;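 active = mean replicate inhibition score of at least 50 and every replicate individually at or above 50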;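 note: 0% = plate neutral controls and 100% = maraviroc near 300 nM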
# Rtt109 HAT inh = C. albicans Rtt109 histone acetyltransferase inhibition; AID 540336; Q5AAJ8; inhibition, % at 34.9 µM; purified Rtt109/Vps75, ThioGlo CoA-SH fluorescence, 4 h; 330,000 tested, 0.16% active;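 active = inhibition of at least 50% in every replicate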
# miR122 inh = miR-122 inhibition in Huh7 cells | Huh7 miR-122 Renilla luciferase sensor, 48 h; neutral wells = 0, positive control = 100 | activation (reporter increase), % at 12.5 µM | 340,000 tested, 0.3% active | AID 602342;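 active = mean replicate activation score at least 90 and every replicate individually at or above 90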;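 note: higher luciferase means less miR-122 activity so hits act as miR-122 inhibitors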
# An asterisk follows results filed as active; . = no result shown; [ ] = dose if it differs, or a comment. An excerpt weighted towards active compounds, which were near 2.4% of everything screened.
SMILES,Cneo AK release,dFosB act,GSIS activator,Env fusion inh,Rtt109 HAT inh,miR122 inh
C=CCNc1cc(C)oc(=O)c1C(=O)CCC,0.1,-2.1,70.9*,11.3,.,-3.2
O=C(Nc1ccc(F)cc1)C1COc2ccccc2O1 (configuration not stated),0.8,1.2,183.8*,-17.4,1.4,2.0
Cc1cccc(C(=O)N2CCC(=O)N(C(COCc3cccc(C(F)(F)F)c3)Cc3ccccc3)CC2)c1 (configuration not stated),9.9,-8.1,-55.3,25.6,-7.6,2.7
O=C(CC(NC(=O)c1ccccc1)c1ccccc1)NCc1ccccc1 (configuration not stated),0.2,-11.7,-0.8,4.7,-1.5,.
COc1coc(C(O)CN)cc1=O (configuration not stated),.,-1.9,11.0,-11.9,.,.
O=S(=O)(c1ccc(=S)[nH]c1)N1CCCCCC1,0.2,-4.3,42.1*,-10.1,-4.8,3.2
COc1ccccc1CNS(=O)(=O)c1ccc(-n2cnnn2)c(C)c1,-4.0,-8.2,1.3,-20.0,-4.9,.
CC(C)NC(=O)Nc1ccc2c(c1)CC(=O)N([C@@H](C)CO)C[C@@H](C)[C@@H](CN(C)C(=O)NC(C)C)O2,0.4,.,7.7,.,.,-0.7[16.7 µM]
Cc1cccc(C(=O)NCCNc2nc3cc(C)c(C)cc3cc2C)c1,.,-11.2,13.3,-2.0,0.2,.
Cc1noc(C)c1NC(=O)N(C)C[C@H]1OCCCC[C@@H](C)Oc2ccc(NC(=O)NC(C)C)cc2C(=O)N([C@H](C)CO)C[C@H]1C,100.3*,.,21.6,-31.4[16.7 µM],.,11.7[16.7 µM]
COc1ccccc1NS(=O)(=O)c1cc(NC(=O)c2sccc2C)ccc1N1CCCC1,.,-5.1,-1.3,-15.3,-5.3,173.3*
Nc1ncnc2nc(Sc3ccc(Cl)cc3)[nH]c12,-0.2,7.4,.,.,-3.1,-0.3
CCCNC(=O)c1ccccc1NC(=O)COc1ccc(OC)cc1,4.9,-9.3,56.6*,-26.6,-0.7,1.3
NC(=O)c1ccc(-c2nnn(CC(=O)Nc3cccc(S(=O)(=O)N4CCCC4)c3)n2)cc1,-0.8,110.5*,-7.0,-2.7,-3.7,6.3
CCCn1c(O)c(N=NC(=O)c2cccnc2)c2cc(Br)ccc21,1.9,-5.9,40.9*,11.9,-6.8,13.1
COCC(=O)N1[C@H](C#N)[C@H](c2ccccc2-c2cccc(C)c2)[C@@H]1CO,.,.,-0.1,.,.,.
C[C@@H](NC(=O)C[C@H]1CC[C@@H]2[C@H](COC[C@@H](O)CN2Cc2cc(F)ccc2F)O1)c1ccccc1,1.8,.,-4.1,-1.4[16.7 µM],.,5.3[16.7 µM]
O=C(CCCCn1c(=O)c2ccccc2n(CC(=O)Nc2ccc(F)cc2)c1=O)NCc1ccco1,-1.4,1.4,.,.,6.6,1.1
CCNc1nc(NCC)n2c(SCC(=O)N(CC)C3CCCCC3)nnc2n1,.,-10.5,73.7*,-10.8,-2.1,.
O=S(=O)(c1ccc(=S)[nH]c1)N1CCOCC1,-1.3,1.3,16.4,11.0,12.6,.
CC(=O)N[C@H]1CC[C@H](CCNC(=O)C2CCC2)O[C@@H]1CO,101.0*,.,14.5,-10.4[16.7 µM],.,.
CN(C)Cc1c(C(=O)N/N=C/c2cccc3ccccc23)nnn1-c1nonc1N,.,-10.7,9.3,2.3,5.0,.
O=C(Cn1nnc(-c2ccccc2)n1)Nc1cccc(S(=O)(=O)N2CCOCC2)c1,-1.3,-4.0,-9.8,9.1,-0.7,.
C[C@H](NC(=O)C[C@@H]1C=C[C@@H](NC(=O)C2CCOCC2)[C@@H](CO)O1)c1ccccc1,0.4,.,9.7,2.6[16.7 µM],.,.
COc1cc(/C=N/NC(=O)CCn2nc(C)cc2C)ccc1O,0.7,3.2,.,9.9,-8.9,-0.9
O=C(Nc1ccc(Cl)cc1)N[C@H]1CC[C@H](CCNC(=O)c2cc(Cl)cc(Cl)c2)O[C@@H]1CO,.,.,-1.2,.,.,.
CN1/C(=C\C(=O)COC(=O)c2ccc([N+](=O)[O-])o2)C(C)(C)c2ccccc21,.,-3.3,-17.2,-4.7,7.3,.
Cc1noc(C)c1NC(=O)N(C)C[C@@H]1OCCCC[C@H](C)Oc2ccc(NC(=O)Nc3ccc(F)cc3)cc2C(=O)N([C@@H](C)CO)C[C@H]1C,3.7,.,-15.9,0.4[16.7 µM],.,-2.9[16.7 µM]

# Bioassay records as filed in PubChem BioAssay.
